Test system: MS2 coat protein
Assay: apparent Kd, MS2 coat protein; higher = weaker binding; RNA-MaP array; FMN 200 µM where present
Procedure, shortened: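 Binding was read on Illumina sequencing-chip clusters where stalled E. coli RNA polymerase had transcribed each design. A titration of SNAP-549-labelled MS2 coat protein began at 0.7 or 1.5 nM and doubled to 3 µM, once without ligand and once with constant ligand, in 100 mM Tris-HCl pH 7.5, 80 mM KCl, 4 mM MgCl2, BSA, DTT, yeast tRNA and Tween-20. The apparent Kd is the median of filtered per-cluster binding-curve fits, based on green signal normalised to red-channel RNA signal and control-cluster median Fmax.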

[1] = designed as: OFF switch for flavin mononucleotide, no ligand
[2] = ligand present: flavin mononucleotide, designed as: OFF switch for flavin mononucleotide
[3] = designed as: ON switch for flavin mononucleotide, no ligand
[4] = ligand present: flavin mononucleotide, designed as: ON switch for flavin mononucleotide

Sequence	apparent Kd [1] [nM]	apparent Kd [2] [nM]	apparent Kd [3] [nM]	apparent Kd [4] [nM]
AUGCCUUAUGUAGGAUAUGCAUAGCAUUGCUAUGCAGAAGGACAUGAGGAUCACCCAUGUAUGUAUUCCAUACAUAUCUGGCAU	29.5	343		
AUAUGAUAGAUAGGAUAUACAGUUGAAUAAUAAGUAGAAGGAUCAAAUGGGAAUUAUACAUGAGGAUCACCCAUGUUUUUGGAU			44.1	35.8
UCCGCGGACAUAGGAUAUACUGCGAAAUUUCUAGUAGAAGGGUGACCGCACGUGCGAACUGUACAUGAGGAUCACCCAUGUACU			21.4	23.1
CAUUAUUAUCGAGGAUAUCCUAUUGAAAUUCUGGGAGAAGGCGGACUCAACAUGAGGAUCACCCAUGUGGGACGGAUGCUAGGG	22.9	20		
ACAGCGUGAGGAUAUACAUGAGGAUCACCCAUGUAUGGCAGGUUAUCCUGUCGUGAGUGUAGAAGGCACGCUGU	17.4	58.9		
AGCUAGUCAGGAUAUACGCGAACGAACGAAGCAGUGAAGGGACAUGAGGAUCACCCAUGUAGAAGGGACUAGCA	27.1	53.7		
GUGUACAGAGGAUAUACACGAGUAGUUACGAAAGUAACUAUACAUGAGGAUCACCCAUGUAGAAGGCUGUACAC	19.1	30.5		
UUAAGUCAUGUAGGAUAUCCGAUGCGAAGCGUUGGAGAAGGACAUGAGGAUCACCCAUGUUCUAGCGUCUGAGUACAGAUGCAA	27	76		
GGAGCACAUAAAUACAUGAGGAUCACCCAUGUCAAAAGACAUGAGGAUAUGGAUCGGAAAACGAUCUAGAAGGCAUGGUGCUCC			533	20.9
AUAUGAUAGAUAGGAUAUACAGAUGAAUAAUAAGUAGAAGGAUCAAAUGGGAAUUAUACAUGAGGAUCACCCAUGUUUUUGGAU			50.1	32.1
ACCUCACAUGAGGAUCACCCAUGUUAGGAUAUCUCGACACUCCGCGGGCGGUAGCGUCAGAGAAGGAACGUGCU	29.1	24.9		
AAUUAUUUUUGAGGAUAUUGUGGUGAAACACCACAAGAAGGCAAGAUACACAUGAGGAUCACCCAUGUGAGCCUGAUGCUUAUG	17.1	21.3		
CCGGAAAUACAGGAUAUAGGAGUCGAUAGACUCCUAGAAGGGUAUACAUGAGGAUCACCCAUGUGUCCUACCGG	26.5	31.7		
CCAGAGGUCACAGGAUAUGACUCGUCCAAAUGGUCAGAAGGGUGAAUCACAUUAUGUAUACAUGAGGAUCACCCAUGUCCUACG			93.2	498
CGCUUUGUACAUGAGGAUCACCCAUGUUAAUAUGUGGUAGUCAGAAGGCAUUGUUUGAGAUAUUAUGAGGAUAUGAUUAGUCUG			73.2	43.6
UUGUUACAUGAGGAUCACCCAUGUGAGGAUAUGGCCCGCCCGGCGUGUGCUGGUUUUGUCAGAAGGCGCGUGGG	61.6	170		
GUACUGUAGUGAGGAUAUACGAGAUCGAUAGAUCGGCGAUCCAAUUAUACAUGAGGAUCACCCAUGUAGAAGGCACUUCAGUAC	8.75	55.8		
CUAUCAAGCAAGGAUAUGCAAAUAAUUAUUUAUGCAGAAGGUGCAACAUGAGGAUCACCCAUGUUUCUGGGUUU	57.4	89.6		
UGUCCAUAGCAGAAGGCUAGAAAACAUGAGGAUCACCCAUGUCAAAAGACUAGAGGAUAUGCUAUGGACUAAGAGCGAAAGCUC	3.97	3.81		
UUUAACGUAGCAGGAUAUUGACGACUUGGGACAUGAGGAUCACCCAUGUUGCAAGAAGGGCUUAGUCAAGACACGAGCGGUGUU	6.54	8.15		
CACGCCUAGGAGAAGGGCCCACUAUAGGGUAAAUGCUGUUCUCACAUGAGGAUCACCCAUGUGCGGCAGGAUAUCCACGCGUAA	7.28	34.6		
CUGCUGGAGCUUUGCUUUAGUCGUACAUGAGGAUCACCCAUGUAGGAUAUGGUAGGCUUCGCUUACUAGAAGGAUAGAGUGGUC	33.6	22.8		
GAGAGGUCAGGAUAUGCAUGGCGGGACUUGCGUCGUGGCGUGCAGAAGGGACAUGAGGAUCACCCAUGUGGAGG	169	203		
AUUUUAUAAUAGAAGGUAGACUUCAUGAGGAUCACCCAUGUGUUGGUACUAAGGAUAUGUAAUAACAUGAGGAUCACCCAUGUU			16.1	15.2
ACGUGUAAGCAGAAGGGUUAGCACAUGAGGAUCACCCAUGUAACAGUGGACAGGAUAUGCGCUCAUGUUGGAUAGGGCCUUCCC			302	67.6
UUAAAUCAUGUAGGAUAUGCGUGGCGAAGCUAUGCAGAAGGACAUGAGGAUCACCCAUGUUCUGCGGUCUGCGUACAGAUCGCU	18.3	155		
UUAAUGAAGUAAGGAUAUACAUGAGGAUUUCUCGUAGAAGGUACUAUACAUGAGGAUCACCCAUGUGCCGGUCAGAAGACUGGA			433	274
AAGUUUAACGAAGGAUAUGGUUACAUGAGGAUCACCCAUGUAUUUUUUGUGAUCUUGAAAUAGUUCCAGAAGGUCGUAUACAUA	138	359		

Sequence	apparent Kd [1] [nM]	apparent Kd [2] [nM]	apparent Kd [3] [nM]	apparent Kd [4] [nM]
UUACUAUUACAGAAGGUUAAAUAAUAUAUAAAUGAAGGAUAUGUAACAUGAGGAUCACCCAUGUUUCACCCACAUGAGGAUCAU	9.63	9.57		
UUGGACGUCGUAGGAUAUGUAGGAUAUACCUACAUGAGGAUCACCCAUGUUGACAUGGAAGAAGGACAGAAGGACGAUGUCCAU			439	153
AGAUACAACCAGAAGGACAUGAGGAUCACCCAUGUAGGAUAUGGGUUACACGUUCCUGGGAAUUGUAACGACGCUACGAAGAGU			126	12.8
UCGAGGUCAGGAUAUACAUGAGGAUCACCCAUGUUGAGAUAAGGUAGGAAAAGAGUAGGUAGAAGGGACGAGAG	27.6	30.9		
ACCUUACAUGAGGAUCACCCAUGUUAGGAUAUCUCGCCUGCGCUAACAAAGCGCAGGCAGAGAAGGGACGCGGG	28.5	31.8		
UCGGCGCGAGGAUAUGCGGUUUGUGCUUUGGGCCCUGGCGUACAUGAGGAUCACCCAUGUAGAAGGCGCGCCGC	19.5	19.6		
AAAAAAAGAGGAUAUACAUGAGAAAAAAAAAUGUAAAAAAAACAUGAGGAUCACCCAUGUAGAAGGCUUAAAAA	34.6	45.4		
GUGCUUAUCGAAGGAUAUGGUUACAUGAGGAUCACCCAUGUUAUGCUUGGUUACUUGUUUAGUUUCCAGAAGGUCGAUUAGUUG	75.5	170		
ACAUGAGGAUCACCCAUGUUAUCAGGGACUUCAAUUAUUUGUAGAAGGCUGUUUUCUUGUAAGUCAGAGGAUAUACAAUUAAAU	11.9	14.3		
AAGCAAGCAGGGAUGCUUCGUAGGGAGGAUAUCUGACUGGGCGGACAUGAGGAUCACCCAUGUACAGAGAAGGCCCAAAACAAC	376	61.6		
CCUGGAGGAAAACAGACGAAGUGGCCAGAAGGUGAAUGCCACAUGAGGAUCACCCAUGUUUCGAUCAAGGAUAUGGUUUCUCAC			329	161
AUGCUUCACACAGGAUAUACAUGAGGAUCACCCAUGUGUCCACCGUAGCUGACACGAGCUACGCUGUAGAAGGGUGUGAAGCAU	19.3	52.8		
AGUGUGUGGCAGGAUAUGCGAUUUGUCGGUGUUGCAGAAGGGUCUACAUGAGGAUCACCCAUGUGUGCGGUUGA	184	309		
AUCAGCUCGUCAGGAUAUACGUCACUGCGUCAGCAGUGUGGUAAGAUCACAUGAGGAUCACCCAUGUAGAAGGGACGACCUGAU	13.8	278		
UAGAAGUCAGGAUAUGCUGCUCGUCACUUGCGUGAUGAGUAGCAGAAGGGACAUGAGGAUCACCCAUGUAAAGA	57.4	79.9		
CGUCUGUCAGGAUAUAGUUACGUAGACAUGAGGAUCACCCAUGUGACGUGGGACUAGUGACUAGAAGGGACGAACG	22.3	52.5		
UUGUUGUAUGUAGGAUAUGCAUAUUGUUAUUAUGCAGAAGGACAUGAGGAUCACCCAUGUAUAUUAUUAUUAUAUAUUAUAUAU	27.7	43.9		
UAGAUGGGAGGAUAUACGUAGAUGCAGGUUCGUGUGGUUCUACAUGAGGAUCACCCAUGUAGAAGGCCCGUCUU	16.6	27.5		
AAUUAUUUGUAGAAGGAAGGAGAUUUUGUAUUCUUAGGAUAUACUAUUACAUGAGGAUCACCCAUGUUUGAAGGGUUGCUAUGU	74.2	82.2		
GGCAGCUCGUGAGGAUAUACAACACUGCUUCGGCAGUGUAUUAAGAUCACAUGAGGAUCACCCAUGUAGAAGGCACGAGCUGAU	13.9	254		
GUGUGCUGAGGAUAUACACAGGAAUAGAAGAUAAGAUAAUCACAUGAGGAUCACCCAUGUAGAAGGCAGAGUGU	15.2	17.3		
UGAUCUAUGUAGAAGGCCCAUAUCUGUAUUUAGGGAGGAUAUACAUGAGGAUCACCCAUGUGUAGAGCUGGUGGACUGGUCAGC	87.8	183		
GAUGCAUAUGAGAAGGCGAUCAUGAAACAUGAUCGAGGAUAUCAUGUAAACAUGAGGAUCACCCAUGUAUGGGUAAAGUGCAUC			392	27.7
CAUACACAUGAGGAUCACCCAUGUGAGGAUAUGCGUACGUAAUCCGUAGGAGACGUGCGCAGAAGGCGCGAGGU	56.6	44		
UAGUAUAAGGGCAUUACACAUGAGGAUCACCCAUGUACGUUAGAGGAUAUGCAUUACAGUUGAACGUAGAAGGUUAGAGAAGGG	73.6	80.3		
UACAUGUGAGGAUAUGUACGAGGCCCUGACGGGUCUCGCAGGCAGAAGGCACAUGAGGAUCACCCAUGUGACCG	24.7	96.6		
AUCAGCUCGUCAGGAUAUACGUCACUGCGUCAGCAGUGUGGUAAGAUCACAUGAGGAUCACCCAUGUAGAAGGAACGAGCUGAU	8.41	14.7		
